Measurements taken from paper PMC9159088 (Chemical Science, 2022).

Legend:
[1] = system: Huh7 xenograft tumors; assay: Mice xenograft model of HCC; type: in vivo, NOD-SCID mice; details: 30 mg kg−1 ip. twice a week
[2] = Serum biochemistry assay; type: in vivo, NOD-SCID mice; details: 30 mg kg−1 ip. twice a week
Summary of the method: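 Huh7 cells (5 × 106) implanted subcutaneously into left and right flanks of NOD-SCID mice. From day 7 after inoculation, test compound or reference drug given ip at 30 mg kg−1 twice a week for 34 days; bodyweight monitored. Serum AST, ALT, total bilirubin, creatinine and BUN measured for hepatorenal toxicity; significance set at P < 0.05.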

[3] = target: T1, human Golgi α-mannosidase II (α-hGMII) (Homo sapiens, UniProt Q16706); assay: 4-MU-based enzyme inhibition study, wild-type α-hGMII; type: biochemical; details: SI = (α-hLM Ki)/(α-hGMII Ki), Man-α-4MU substrate
T1 sequence (Q16706 1-1144): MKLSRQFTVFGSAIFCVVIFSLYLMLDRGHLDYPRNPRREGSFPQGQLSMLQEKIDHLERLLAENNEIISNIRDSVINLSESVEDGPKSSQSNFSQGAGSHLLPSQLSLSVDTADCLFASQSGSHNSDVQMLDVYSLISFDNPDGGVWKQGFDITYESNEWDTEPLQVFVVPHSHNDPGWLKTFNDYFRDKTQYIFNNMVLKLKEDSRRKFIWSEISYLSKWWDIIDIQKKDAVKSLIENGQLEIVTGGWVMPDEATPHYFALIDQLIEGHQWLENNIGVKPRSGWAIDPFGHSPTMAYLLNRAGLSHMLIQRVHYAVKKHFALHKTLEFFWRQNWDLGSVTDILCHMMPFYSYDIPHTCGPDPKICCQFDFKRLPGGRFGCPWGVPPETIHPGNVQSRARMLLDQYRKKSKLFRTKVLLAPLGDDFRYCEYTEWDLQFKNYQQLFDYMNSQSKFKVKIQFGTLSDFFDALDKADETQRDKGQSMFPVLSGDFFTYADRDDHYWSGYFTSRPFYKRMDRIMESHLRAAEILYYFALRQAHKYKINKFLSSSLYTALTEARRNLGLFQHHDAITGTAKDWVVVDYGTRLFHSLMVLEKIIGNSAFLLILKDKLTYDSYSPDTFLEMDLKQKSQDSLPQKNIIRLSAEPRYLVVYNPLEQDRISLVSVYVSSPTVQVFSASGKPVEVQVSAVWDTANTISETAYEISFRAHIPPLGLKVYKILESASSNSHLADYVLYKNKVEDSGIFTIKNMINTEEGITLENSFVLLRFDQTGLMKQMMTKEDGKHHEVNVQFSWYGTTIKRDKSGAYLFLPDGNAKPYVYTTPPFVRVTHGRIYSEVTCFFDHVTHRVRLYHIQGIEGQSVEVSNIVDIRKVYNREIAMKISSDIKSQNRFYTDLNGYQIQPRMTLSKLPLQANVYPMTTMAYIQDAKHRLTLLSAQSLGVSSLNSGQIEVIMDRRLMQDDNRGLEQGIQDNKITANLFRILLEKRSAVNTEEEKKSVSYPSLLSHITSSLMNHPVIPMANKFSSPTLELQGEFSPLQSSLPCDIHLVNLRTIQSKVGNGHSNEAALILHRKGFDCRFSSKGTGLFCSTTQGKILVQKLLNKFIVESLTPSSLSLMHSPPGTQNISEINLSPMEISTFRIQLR

[4] = system: human normal fibroblast (08C0015); assay: Cell based selectivity assay; details: 08C0015, 24 h treatment
[5] = target: T2, α-hGMII (Homo sapiens, UniProt Q16706); assay: Glycan-based; type: biochemical; details: SI = (α-hLM IC50)/(α-hGMII IC50), oligosaccharide substrates
T2 sequence (Q16706 1-1144): T1 sequence (Q16706 1-1144)
Summary of the method: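 The substrate for human Golgi α-mannosidase II was 2-aminobenzamide-labelled GlcNAcMan5GlcNAc2 (GlcNAcMan5-2AB), with LNnT-2AB as internal standard. Enzyme, substrate and test compound (0, 0.3, 0.1, 0.03 μM) were incubated 24 h at 37 °C. Remaining substrate was measured by UPLC fluorescence as the peak area ratio of substrate to internal standard. Ki was taken from a Lineweaver–Burk plot. SI used lysosomal α-mannosidase IC50, run the same way with Man5-2AB substrate and NA2-2AB standard.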

Structure (SMILES) | signs of harm / body weight during treatment [1] | tumor growth compared to the control ([1]; P < 0.05) | side effects (hepatotoxicity and nephrotoxicity) [2] | SI: selectivity index [3] | increase of relative intensity of overall Man2-9GlcNAc compared to the control group [4] | SI: selectivity index (glycan based) [5]
CNC(=O)c1cc(Oc2ccc(NC(=O)Nc3ccc(Cl)c(C(F)(F)F)c3)cc2)ccn1 [Sorafenib, sorafenib] | neither mice injected with 8b-3 nor sorafenib exhibited signs of harm or decreased body weight | significant reduction in tumor growth | no serious side effects including hepatotoxicity and nephrotoxicity were observed |  |  | 
O[C@H]1[C@H]2[C@H](O)CCCN2C[C@H]1O [sw, swainsonine] |  |  |  | 4.6 | about 5 fold | 5
